One assay has as its target T1, sigma-2 receptor (Rattus norvegicus, UniProt Q5U3Y7).
T1 sequence (Q5U3Y7 1-176): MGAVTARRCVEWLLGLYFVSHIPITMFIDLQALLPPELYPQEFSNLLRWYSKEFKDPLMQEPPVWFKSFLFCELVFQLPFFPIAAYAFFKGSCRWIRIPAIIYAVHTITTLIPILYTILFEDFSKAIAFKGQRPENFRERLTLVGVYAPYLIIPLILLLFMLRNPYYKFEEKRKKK
The assay can be described thus: radioligand competition with [3H]RHM-1 in rat liver membranes. The assay is classed as binding. To be noted: read-out: Ki for sigma-2 receptors. Put shortly: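 Rat liver membrane homogenate (~300 μg protein) in 50 mM Tris-HCl, pH 8.0, incubated 60 min at 25°C with 1 nM [³H]RHM-1 (80 Ci/mmol) and test compound at 0.1 nM–10 μM. Stopped with cold 10 mM Tris-HCl/150 mM NaCl, pH 7.4, filtered onto glass-fiber filters presoaked 1 h in 50 mM Tris-HCl, washed three times ice-cold, scintillation counted. Nonspecific binding: 10 μM haloperidol.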

Another assay concerns the target sigma-1 receptor (Cavia porcellus, UniProt Q60492). The assay can be described thus: radioligand competition with [3H]. It counts as binding. To be noted: read-out: Ki for sigma-1 receptors. For orientation: Loss of bound radioactivity is the signal in a displacement assay; it reports binding, not function.

In general, Ki refers to the equilibrium dissociation constant of an inhibitor or competing ligand from its target.

Sequence of sigma-1 receptor (Q60492 whole entry): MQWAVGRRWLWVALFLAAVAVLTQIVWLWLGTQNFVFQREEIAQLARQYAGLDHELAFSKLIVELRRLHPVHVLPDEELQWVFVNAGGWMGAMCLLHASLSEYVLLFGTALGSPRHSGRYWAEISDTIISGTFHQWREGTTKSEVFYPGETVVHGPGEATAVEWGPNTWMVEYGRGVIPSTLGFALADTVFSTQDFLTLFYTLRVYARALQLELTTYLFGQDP

On to `O[C@@H](CN1[C@@H]2CC[C@H]1CC(c1ccccc1)C2)c1cccc(Br)c1` (some centres unmarked) [RHM-138], for which the results for the inhibition constant Ki at sigma-2 receptor and on sigma-1 receptor were 12.3 nM and 544 nM, respectively.

The values above are taken from paper PMC3923374 (Analytical biochemistry, 2013).
